Measurements taken from ChEMBL document CHEMBL1134291, “The synthesis of a prodrug of doxorubicin designed to provide reduced systemic toxicity and greater target efficacy” (J Med Chem, 2001).
*1 amine or outer side, *2 acyl side, *3 side chain or, on linkers, in order; H or OH if unused. Where a SMILES comes first, the peptide text is derived from it. [ ]: non-standard residue; d: D form. The star is where a group is joined. Doxorubicin(3'-N) = COc1cccc2c1C(=O)c1c(O)c3c(c(O)c1C2=O)C[C@@](O)(C(=O)CO)C[C@@H]3O[C@H]1C[C@H](N*)[C@H](O)[C@H](C)O1; X1 = COc1cccc2c1C(=O)c1c(O)c3c(c(O)c1C2=O)C[C@@](O)(C(=O)CO)C[C@@H]3OC1CC(N*)C(O)C(C)O1; Glutaryl = O=C(CCCC(=O)[*:2])[*:1]; Hyp = O=C(O)[C@@H]1C[C@@H](O)CN1; Chg = N[C@H](C(=O)O)C1CCCCC1; Orn = NCCC[C@H](N)C(=O)O

Tests used:
[1] = test system: DuPro; test: Concentration required to kill 50% of tumor cells in PSA nonproducing DuPRO human prostate cancer cell line; format: functional, cell-based
[2] = test system: LNCaP; test: Concentration required to kill 50% of tumor cells in PSA producing LNCaP human prostate cancer cell line; format: functional, cell-based
[3] = test system: Mus musculus; test: Maximum nonlethal drug dose which could be administered (ip) to non tumor bearing nude mice for 5 consecutive days; format: functional
[4] = test system: LNCaP; test: Percentage PSA reduction relative to vehicle control following intraperitoneal injection of conjugate dose for 5 consecutive days to nude mice bearing LNCaP tumor xenografts; format: functional, Homo sapiens
[5] = test system: Mus musculus; test: Percentage weight reduction relative to vehicle control following intraperitoneal (ip) injection of conjugate dose for 5 consecutive days to nude mice bearing LNCaP tumor xenografts( 7.6 umol/kg dose); format: functional
[6] = test system: PSA; test: Time required for PSA to hydrolyze 50% (t1/2); format: ADME; settings: PSA (enzyme)
[7] = test system: Mus musculus; test: Percentage weight reduction relative to vehicle control following intraperitoneal (ip) injection of conjugate dose for 5 consecutive days to nude mice bearing LNCaP tumor xenografts( 21.7 umol/kg dose)
[8] = test system: Mus musculus; test: Percentage weight reduction relative to vehicle control following intraperitoneal (ip) injection of conjugate dose for 5 consecutive days to nude mice bearing LNCaP tumor xenografts(14.8 umol/kg dose); format: functional
[9] = test system: Mus musculus; test: Percentage weight reduction relative to vehicle control following intraperitoneal (ip) injection of conjugate dose for 5 consecutive days to nude mice bearing LNCaP tumor xenografts(18.9 umol/kg dose); format: functional
[10] = test system: Mus musculus; test: Percentage weight reduction relative to vehicle control following intraperitoneal (ip) injection of conjugate dose for 5 consecutive days to nude mice bearing LNCaP tumor xenografts( 22.7 umol/kg dose); format: functional
In short: (§1)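 Nude mice carrying xenografts of PSA-secreting human prostate LNCaP cells received the conjugate intraperitoneally once daily for 5 consecutive days. Circulating PSA and tumor weight were each expressed as percent reduction against vehicle-treated controls.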

[11] = test system: Mus musculus; test: Percentage weight reduction relative to vehicle control following intraperitoneal (ip) injection of conjugate dose for 5 consecutive days to nude mice bearing LNCaP tumor xenografts(36.6 umol/kg dose); format: functional; in short: as §1
[12] = test system: Mus musculus; test: Percentage weight reduction relative to vehicle control following intraperitoneal (ip) injection of conjugate dose for 5 consecutive days to nude mice bearing LNCaP tumor xenografts( 22.4 umol/kg dose); format: functional
[13] = test system: Mus musculus; test: Percentage weight reduction relative to vehicle control following intraperitoneal (ip) injection of conjugate dose for 5 consecutive days to nude mice bearing LNCaP tumor xenografts( 29.0 umol/kg dose); format: functional
[14] = test system: Mus musculus; test: Percentage weight reduction relative to vehicle control following intraperitoneal (ip) injection of conjugate dose for 5 consecutive days to nude mice bearing LNCaP tumor xenografts( 29.3 umol/kg dose); format: functional
[15] = test system: Mus musculus; test: Percentage weight reduction relative to vehicle control following intraperitoneal (ip) injection of conjugate dose for 5 consecutive days to nude mice bearing LNCaP tumor xenografts( 21.5 umol/kg dose); format: functional
[16] = test system: Mus musculus; test: Percentage weight reduction relative to vehicle control following intraperitoneal (ip) injection of conjugate dose for 5 consecutive days to nude mice bearing LNCaP tumor xenografts (2.8 umol/kg dose); format: functional

Structure (SMILES) | EC50 [1] | EC50 [2] | MTD [3] | Reduction [4] | half-life [6] | other results
COc1cccc2c1C(=O)c1c(O)c3c(c(O)c1C2=O)C[C@@](O)(C(=O)CO)C[C@@H]3OC1CC(NC(=O)[C@H](N)CC(C)C)C(O)C(C)O1 (stereo partly drawn) | 14 µM | 6.7 µM | 7.6 µM/kg | 10% | – | Reduction [5]: -5%
COc1cccc2c1C(=O)c1c(O)c3c(c(O)c1C2=O)C[C@@](O)(C(=O)CO)C[C@@H]3OC1CC(NC(=O)[C@H](CC(C)C)NC(=O)[C@H](CO)NC(=O)[C@@H](CCC(N)=O)NC(=O)[C@@H](NC(=O)[C@H](CO)NC(=O)[C@H](C)NC(=O)C2CC(O)CN2C(=O)CCC(=O)O)C2CCCCC2)C(O)C(C)O1 (stereo partly drawn) | 100 µM | 5.7 µM | 28.9 µM/kg | 94% | 55 min | Reduction [7]: 72%
COc1cccc2c1C(=O)c1c(O)c3c(c(O)c1C2=O)C[C@@](O)(C(=O)CO)C[C@@H]3OC1CC(NC(=O)[C@H](CC(C)C)NC(=O)[C@H](CO)NC(=O)[C@H](CCC(N)=O)NC(=O)[C@H](Cc2ccc(O)cc2)NC(=O)[C@H](CO)NC(=O)[C@H](C)NC(=O)[C@H](CCCN)NC(C)=O)C(O)C(C)O1 (stereo partly drawn) | > 100 µM | 7.3 µM | 29.7 µM/kg | 70% | 40 min | Reduction [8]: 57%
COc1cccc2c1C(=O)c1c(O)c3c(c(O)c1C2=O)C[C@@](O)(C(=O)CO)C[C@@H]3OC1CC(NC(=O)[C@H](CC(C)C)NC(=O)[C@H](CO)NC(=O)[C@@H](CCC(N)=O)NC(=O)[C@H](Cc2ccc(O)cc2)NC(=O)[C@H](CO)NC(=O)[C@H](C)NC(=O)[C@H](CCCN)NC(C)=O)C(O)C(C)O1 (stereo partly drawn) | > 100 µM | 85 µM | >45.3 µM/kg | 22% | > 1200 min | Reduction [9]: 26%
COc1cccc2c1C(=O)c1c(O)c3c(c(O)c1C2=O)C[C@@](O)(C(=O)CO)C[C@@H]3OC1CC(NC(=O)[C@H](CC(C)C)NC(=O)[C@H](CO)NC(=O)[C@@H](CCC(N)=O)NC(=O)[C@@H](NC(=O)[C@H](CO)NC(=O)[C@H](C)NC(=O)C2CC(O)CN2C(C)=O)C2CCCCC2)C(O)C(C)O1 (stereo partly drawn) | > 100 µM | 4.5 µM | 22.7 µM/kg | 96% | 20 min | Reduction [10]: 81%
COc1cccc2c1C(=O)c1c(O)c3c(c(O)c1C2=O)C[C@@](O)(C(=O)CO)C[C@@H]3O[C@H]1C[C@H](NC(=O)[C@H](CC(C)C)NC(=O)[C@H](CO)NC(=O)[C@H](CO)NC(=O)[C@H](CCC(N)=O)NC(=O)[C@H](Cc2ccc(O)cc2)NC(=O)[C@H](CO)NC(=O)[C@H](C)NC(=O)[C@H](CCCCN)NC(=O)[C@H](CC(N)=O)NC(=O)[C@H](C)NC(C)=O)[C@H](O)[C@H](C)O1 (Ac-ANKASYQSSL-{Doxorubicin(3'-N)}) | – | – | >36.6 µM/kg | 87% | – | Reduction [11]: 81%
COc1cccc2c1C(=O)c1c(O)c3c(c(O)c1C2=O)C[C@@](O)(C(=O)CO)C[C@@H]3OC1CC(NC(=O)[C@H](CC(C)C)NC(=O)[C@H](CO)NC(=O)[C@H](CCC(N)=O)NC(=O)[C@@H](NC(=O)[C@H](CO)NC(=O)[C@H](C)NC(=O)[C@H](CCCCN)NC(C)=O)C2CCCCC2)C(O)C(C)O1 (stereo partly drawn) (Ac-KAS[Chg]QSL-X1) | – | – | 29.9 µM/kg | 95% | – | Reduction [12]: 73%
COc1cccc2c1C(=O)c1c(O)c3c(c(O)c1C2=O)C[C@@](O)(C(=O)CO)C[C@@H]3OC1CC(NC(=O)[C@H](CC(C)C)NC(=O)[C@H](CO)NC(=O)[C@H](CO)NC(=O)[C@H](CO)NC(=O)[C@H](CCC(N)=O)NC(=O)[C@H](Cc2ccc(O)cc2)NC(=O)[C@H](CCCCN)NC(C)=O)C(O)C(C)O1 (stereo partly drawn) (Ac-KYQSSSL-X1) | > 100 µM | 6.9 µM | 32.6 µM/kg | 90% | 60 min | Reduction [13]: 70%
COc1cccc2c1C(=O)c1c(O)c3c(c(O)c1C2=O)C[C@@](O)(C(=O)CO)C[C@@H]3OC1CC(NC(=O)[C@H](CC(C)C)NC(=O)[C@H](CO)NC(=O)[C@H](CO)NC(=O)[C@H](CO)NC(=O)[C@H](CCC(N)=O)NC(=O)[C@H](Cc2ccc(O)cc2)NC(=O)[C@H](CCCN)NC(C)=O)C(O)C(C)O1 (stereo partly drawn) (Ac-[Orn]YQSSSL-X1) | > 100 µM | 7 µM | 33 µM/kg | 93% | 120 min | Reduction [14]: 80%
COc1cccc2c1C(=O)c1c(O)c3c(c(O)c1C2=O)C[C@@](O)(C(=O)CO)C[C@@H]3O[C@H]1C[C@H](NC(=O)[C@H](CC(C)C)NC(=O)[C@H](CO)NC(=O)[C@H](CCC(N)=O)NC(=O)[C@@H](NC(=O)[C@H](CO)NC(=O)[C@H](C)NC(=O)[C@@H]2C[C@@H](O)CN2C(=O)CCCC(=O)O)C2CCCCC2)[C@H](O)[C@H](C)O1 (Glutaryl-[Hyp]AS[Chg]QSL-{Doxorubicin(3'-N)}) [listing 1 of 2 here] | > 100 µM | 5 µM | – | – | 30 min | –
COc1cccc2c1C(=O)c1c(O)c3c(c(O)c1C2=O)C[C@@](O)(C(=O)CO)C[C@@H]3O[C@H]1C[C@H](NC(=O)[C@H](CC(C)C)NC(=O)[C@H](CO)NC(=O)[C@H](CCC(N)=O)NC(=O)[C@@H](NC(=O)[C@H](CO)NC(=O)[C@H](C)NC(=O)[C@@H]2C[C@@H](O)CN2C(=O)CCCC(=O)O)C2CCCCC2)[C@H](O)[C@H](C)O1 (Glutaryl-[Hyp]AS[Chg]QSL-{Doxorubicin(3'-N)}) [listing 2 of 2 here] | – | – | 28.6 µM/kg | 95% | – | Reduction [15]: 87%
COc1cccc2c1C(=O)c1c(O)c3c(c(O)c1C2=O)C[C@@](O)(C(=O)CO)C[C@@H]3O[C@H]1C[C@H](N)[C@H](O)[C@H](C)O1 [DOXORUBICIN] | 1.8 µM | 0.7 µM | 2.8 µM/kg | 16% | – | Reduction [16]: 6%
